Assay results from PubChem BioAssay.
Calls of active or inactive are those of the source. Unless noted, no stated cut-off is given here; in the data, active means inhibition above about 30%; inactive means the rest.

Tests used:
[1] = HUVEC growth inhibition – cell-based, human, primary screen (AID 575;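 active means viability at or below 30% in both replicate assays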;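 further: 100% = median of untreated cell wells with 0.1% DMSO on each plate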); conditions: HUVEC proliferation, CellTiter-Glo luminescence, 72 h; at 10 µM; stronger effect = lower value
Method in brief: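 Test system – primary HUVEC, no more than 12 passages · Dosing – one dose, 10 µM final, 0.1% DMSO · Times – 72 h treatment at 37 °C · Measured by – ATP-based CellTiter-Glo luminescent read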

[2] = growth inhibitors of H69AR lung tumor, primary screen, human, duplicate replicates (AID 580;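 active means viability at or under a set limit in both replicates, limit being median viability minus 3 SD, cut at about 48% in these data, passing the limit was not always enough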;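 further: 100% = mean luminescence of untreated wells and 0% = no signal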); conditions: H69AR lung tumor cells viability, ATP luminescence, 72 h; at 10 µM; stronger effect = lower value
[3] = reversal of MRP1-mediated doxorubicin resistance, pilot screen, H69AR cells, doxorubicin co-treatment (AID 601;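 active means viability loss from added drug above about 55%, and viability with drug at most 40%, in both replicates, limit read from the data, passing the limit was not always enough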); conditions: CellTiter-Glo, 72 h, at 10 µM; for differential viability (reversal): stronger effect = higher value
[4] = 384-well plate pilot, post-Golgi transport modulator project, inhibition of yeast transport mutant growth (AID 636; in the data active means inhibition above about 31%); conditions: absorbance 615 nm, about 18 h, stronger effect = higher value
[5] = growth suppression of yeast trafficking mutant, preliminary HTS, modulators of trafficking downstream of Golgi apparatus project, 1536-format plate, OD 615 nm (AID 637); conditions: yeast transport mutant growth, absorbance 615 nm, 18 h; stronger effect = higher value
[6] = H69AR cells + 2 uM doxorubicin, measured here: viability with 2 uM doxorubicin, stronger effect = lower value
[7] = H69AR cells, compound alone cytotoxicity

| Compound | viability [1] | viability [2] | differential viability (reversal) ([3]; H69AR cells + 2 uM doxorubicin) | viability [3, 6] [%] | viability [3, 7] [%] | inhibition [4] | inhibition [5] |
| --- | --- | --- | --- | --- | --- | --- | --- |
| COc1cc(NC(=O)c2cc(-n3cnnc3)ccc2Cl)cc(OC)c1 | 93.6% (inactive) | 104% (inactive) | 19.9% (inactive) | 83.7 | 104 | 0% (inactive) | -1.11% (inactive) |
| CCN1CCN(Cc2ccccc2NC(=O)Nc2ccc(C)cc2)CC1 | 89.7% (inactive) | 98% (inactive) | 11.2% (inactive) | 86.8 | 98 | -5.92% (inactive) | -0.16% (inactive) |
| Cc1cc(C(=O)Nc2cc(C)n(Cc3ccc(Cl)cc3)n2)no1 | 102% (inactive) | 94.5% (inactive) | 2.41% (inactive) | 92.1 | 94.5 | 1.97% (inactive) | -6.51% (inactive) |
| CC12C(=O)N(CCC(=O)O)C(=O)C1C1C=CC2C1 (stereo unspecified) | 107% (inactive) | 89.6% (inactive) | -1.44% (inactive) | 91 | 89.6 | -2.37% (inactive) | 2.86% (inactive) |
| O=C(NC1(C(F)(F)F)NC(=O)N(Cc2ccco2)C1=O)c1cccnc1 (stereo unspecified) | 109% (inactive) | 97.2% (inactive) | 2.34% (inactive) | 94.8 | 97.2 | -7.89% (inactive) | 1.11% (inactive) |
| O=C(NCC1CCCO1)C1CC(c2ccc(Cl)c(Cl)c2)=NO1 (stereo unspecified) | 111% (inactive) | 104% (inactive) | -1.44% (inactive) | 105 | 104 | -0.13% (inactive) | -8.1% (inactive) |
| CC(C)Cc1nc2oc3c(N4CCN(CCO)CC4)ncnc3c2c2c1CCCC2 | 52.4% (inactive) | 42.6% (active) | -12.1% (inactive) | 54.7 | 42.6 | -0.26% (inactive) | -6.33% (inactive) |
| COc1cccc(C(=O)Nc2cccc(C(=O)N3CCOCC3)c2)c1 | 97.1% (inactive) | 90.1% (inactive) | 13% (inactive) | 77.1 | 90.1 | -4.68% (inactive) | 0.32% (inactive) |
| CC(OC1=CC(=O)CCC1)C(=O)c1ccccc1 (stereo unspecified) | 102% (inactive) | 108% (inactive) | 18% (inactive) | 89.8 | 108 | -2.6% (inactive) | -0.48% (inactive) |
| Cc1c(Cc2ccccc2)sc(N)c1C(N)=O | 86.5% (inactive) | 93.5% (inactive) | 2.93% (inactive) | 90.6 | 93.5 | -3.77% (inactive) | 5.71% (inactive) |
| CN1CCCc2cc(C#N)c(=O)[nH]c21 | 99.7% (inactive) | 107% (inactive) | 8.18% (inactive) | 99.3 | 107 | -5.71% (inactive) | -2.38% (inactive) |
| Cc1ccc(C)c(C(=O)CC2(O)C(=O)Nc3ccccc32)c1 (stereo unspecified) | 109% (inactive) | 105% (inactive) | 17.1% (inactive) | 88 | 105 | -3.6% (inactive) | -7.3% (inactive) |
| COc1cc(NC(=O)Cc2ccccc2OC)cc(OC)c1 | 96.9% (inactive) | 95.7% (inactive) | 3.67% (inactive) | 92 | 95.7 | 0.27% (inactive) | -6.67% (inactive) |
| O=C1CCCc2nc(N3CCCCC3)sc21 | 88.9% (inactive) | 82.8% (inactive) | -6.74% (inactive) | 89.6 | 82.8 | -0.27% (inactive) | -0.95% (inactive) |
| CCCCCn1c(CN(C)Cc2ccccc2)nc2c1c(=O)n(C)c(=O)n2C | 85.8% (inactive) | 79.8% (inactive) | 11.4% (inactive) | 68.3 | 79.8 | 1.45% (inactive) | 4.76% (inactive) |
| CCc1nnc(NC(=O)CSc2nc3ccccc3s2)s1 | 93% (inactive) | 101% (inactive) | 10.1% (inactive) | 91.1 | 101 | -2.24% (inactive) | 0.48% (inactive) |
| O=C(Cn1nnc2c(cnn2-c2ccc(F)cc2)c1=O)c1ccccc1F | 75.6% (inactive) | 81.2% (inactive) | 16.1% (inactive) | 65.1 | 81.2 | -3.64% (inactive) | -0.48% (inactive) |
| COc1ccc(OC)c(Nc2ncnc3c2cnn3-c2ccccc2)c1 | 99.3% (inactive) | 90.5% (inactive) | 1.97% (inactive) | 88.5 | 90.5 | -4.67% (inactive) | -5.87% (inactive) |
| Cc1noc(C)c1C(=O)Nc1sc(C)c(C)c1C#N | 105% (inactive) | 95.5% (inactive) | 20.3% (inactive) | 75.2 | 95.5 | -1.97% (inactive) | 2.86% (inactive) |

| Compound | viability [1] | viability [2] | differential viability (reversal) ([3]; H69AR cells + 2 uM doxorubicin) | viability [3, 6] [%] | viability [3, 7] [%] | inhibition [4] | inhibition [5] |
| --- | --- | --- | --- | --- | --- | --- | --- |
| O=C(CCCNS(=O)(=O)c1ccccc1)NCc1ccco1 | 94.5% (inactive) | 99.3% (inactive) | 6.58% (inactive) | 92.7 | 99.3 | -4.67% (inactive) | 1.9% (inactive) |
| Cc1ccc(CSc2nc3c(c(=O)[nH]2)C(c2ccncc2)C2=C(CCCC2=O)N3)cc1 (stereo unspecified) | 72.5% (inactive) | 97.9% (inactive) | 6.75% (inactive) | 91.1 | 97.9 | -3.03% (inactive) | 2.22% (inactive) |
| O=C(NC1CCCC1)c1cc(-c2cccs2)on1 | 90.4% (inactive) | 88.6% (inactive) | 8.04% (inactive) | 80.6 | 88.6 | -4.21% (inactive) | 3.17% (inactive) |
| O=C(c1cnn2c1NC(c1ccco1)CC2C(F)(F)F)N1CCN(c2cccc(Cl)c2)CC1 (stereo unspecified) | 48.7% (inactive) | 9.38% (active) | -61.4% (inactive) | 70.8 | 9.38 | -6% (inactive) | -2.22% (inactive) |
| O=C(Sc1nnnn1C1CCCCC1)c1cccs1 | 102% (inactive) | 98.7% (inactive) | 6.21% (inactive) | 92.5 | 98.7 | -6.53% (inactive) | 3.81% (inactive) |
| O=c1c2ccccc2c(C=Nc2ccc(Cl)cn2)c(O)n1-c1cc(Cl)ccc1N1CCOCC1 | 91.7% (inactive) | 89.1% (inactive) | 7.31% (inactive) | 81.8 | 89.1 | -0.65% (inactive) | -3.49% (inactive) |
| O=C(O)Cn1nc2ccccc2n1 | 108% (inactive) | 93.9% (inactive) | 3.65% (inactive) | 90.3 | 93.9 | -4% (inactive) | 8.73% (inactive) |
| COc1ccc(Cl)cc1Nc1nc(NCCO)nc(N2CCCC2)n1 | 55.1% (inactive) | 89.3% (inactive) | -10.3% (inactive) | 99.6 | 89.3 | -7.57% (inactive) | 8.41% (inactive) |
| CN(CC(=O)O)S(=O)(=O)c1cc(Cl)ccc1Cl | 112% (inactive) | 96.8% (inactive) | 12.2% (inactive) | 84.6 | 96.8 | -2.53% (inactive) | -5.24% (inactive) |
| O=C(CSc1nc2ccc(Cl)cc2[nH]1)NCc1ccco1 | 74.2% (inactive) | 65.4% (inactive) | -4.26% (inactive) | 69.6 | 65.4 | 0.65% (inactive) | 13.3% (inactive) |
| COc1ccc(C(=O)Nc2ccccc2C(=O)NCCN2CCOCC2)cc1 | 107% (inactive) | 95.8% (inactive) | 2.99% (inactive) | 92.8 | 95.8 | 0% (inactive) | -4.13% (inactive) |
| O=C(CC1CCCCC1)NCc1ccccn1 | 92.2% (inactive) | 95.8% (inactive) | 12.9% (inactive) | 82.9 | 95.8 | -3.42% (inactive) | -6.67% (inactive) |
| CN(Cc1cnn(C)c1)C(=O)c1cc2ccccc2oc1=O | 114% (inactive) | 103% (inactive) | 13.3% (inactive) | 89.9 | 103 | -5.66% (inactive) | 2.06% (inactive) |
| COc1ccccc1-n1c(C)nnc1SCC(=O)Nc1cccc(C(C)=O)c1 | 101% (inactive) | 104% (inactive) | 6.48% (inactive) | 97 | 104 | -4.4% (inactive) | 17.9% (inactive) |
| COc1ccccc1C(=O)NCCNC(=O)c1ccco1 | 112% (inactive) | 91.6% (inactive) | -4.88% (inactive) | 96.5 | 91.6 | -4.53% (inactive) | 0.48% (inactive) |
| CCOc1ccc(N(C)S(=O)(=O)c2ccc3[nH]cc(C(=O)NCC4CCCO4)c(=O)c3c2)cc1 (stereo unspecified) | 73.7% (inactive) | 87.9% (inactive) | 5.04% (inactive) | 82.9 | 87.9 | -2.86% (inactive) | -3.17% (inactive) |
| O=C(CCn1c(=O)c2sccc2n(CC(=O)NCc2ccco2)c1=O)NCc1ccccc1 | 93.6% (inactive) | 96.9% (inactive) | 4.46% (inactive) | 92.5 | 96.9 | -0.65% (inactive) | -1.59% (inactive) |
| Nc1nc(-c2ccccc2)cc(C(F)(F)F)n1 | 95.4% (inactive) | 103% (inactive) | 8.53% (inactive) | 94.1 | 103 | -3.51% (inactive) | 1.27% (inactive) |
| COc1ccc(S(=O)(=O)NC(CC(=O)NCc2ccco2)c2ccco2)cc1 (stereo unspecified) | 99.7% (inactive) | 103% (inactive) | 22.1% (inactive) | 81.3 | 103 | -2.08% (inactive) | 4.29% (inactive) |
